# Laboratory results from ChEMBL document CHEMBL4041484, “Semisynthesis and Structure-Activity Studies of Uncarinic Acid C Isolated from Uncaria rhynchophylla as a Specific Inhibitor of the Nucleation Phase in Amyloid β42 Aggregation” (J Nat Prod, 2016).
# Calls of active or inactive are those of the source. The rule behind the calls is not given here.
# Experiments:
# [1] = target: Amyloid-beta precursor protein (Homo sapiens) (UniProt P05067); test: Inhibition of HFIP pretreated Abeta42 (unknown origin) aggregation at elongation phase at 50 uM by Thioflavin-T fluorescence assay
# How it was run: (§1)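 Aβ42 was held at 250 μM in HFIP for 30 min at room temperature, sonicated 5 min, dried under reduced pressure, then redissolved in 0.1% NH4OH. It was incubated at 25 μM with compound at 50 μM in PBS, pH 7.4, at 37 °C, sampled periodically over time. Th-T (5.0 μM, Gly-NaOH pH 8.5) fluorescence was read at ex 430/em 485 nm. Means ± SD, n = 8.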
# [2] = target: Amyloid-beta precursor protein (Homo sapiens) (UniProt P05067); test: Inhibition of HFIP pretreated Abeta42 (unknown origin) aggregation at nucleation phase at 50 uM by Thioflavin-T fluorescence assay; how it was run: as §1
# [3] = target: Amyloid-beta precursor protein (Homo sapiens) (UniProt P05067); test: Inhibition of Abeta42 (unknown origin) aggregation at early stage incubated for 8 hrs by Thioflavin-T fluorescence assay
# How it was run: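 Synthetic Aβ42 (250 μM stock in 0.1% NH4OH), final 25 μM, with compound at 50 μM final (5 mM ethanol stock) in PBS (50 mM sodium phosphate, 100 mM NaCl, pH 7.4), 37 °C for 8 h. An aliquot was mixed with 5.0 μM Th-T in 5.0 mM Gly-NaOH, pH 8.5, and read at ex 430/em 485 nm. Eight points were measured per time.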
# [4] = target: Amyloid-beta precursor protein (Homo sapiens) (UniProt P05067); test: Inhibition of HFIP pretreated Abeta42 (unknown origin) aggregation at nucleation phase assessed as time required for nucleation of Abeta42 at 50 uM by Thioflavin-T fluorescence assay; how it was run: as §1
# [5] = Solubility of the compound in phosphate-buffered saline at pH 7.4 at 50 uM; type: physicochemical; settings: buffer, pH 7.4, 50 µM
# [6] = target: Amyloid-beta precursor protein (Homo sapiens) (UniProt P05067); test: Inhibition of HFIP pretreated Abeta42 (unknown origin) aggregation at nucleation phase assessed as time delay for Abeta42 aggregation velocity at 50 uM by sedimentation assay
# How it was run: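 HFIP-pretreated Aβ42 (25 μM) and compound (50 μM) were incubated in PBS, pH 7.4, at 37 °C over a time course. Samples were centrifuged at 15 000 rpm, 4 °C, 10 min. Supernatant Aβ42 was quantified by reversed-phase HPLC (ODS, 10–50% CH3CN in 0.1% NH4OH over 30 min, 1.0 mL/min, UV detection). Means ± SE, n = 2.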
# Sequence of Amyloid-beta precursor protein (Homo sapiens) (P05067 whole entry): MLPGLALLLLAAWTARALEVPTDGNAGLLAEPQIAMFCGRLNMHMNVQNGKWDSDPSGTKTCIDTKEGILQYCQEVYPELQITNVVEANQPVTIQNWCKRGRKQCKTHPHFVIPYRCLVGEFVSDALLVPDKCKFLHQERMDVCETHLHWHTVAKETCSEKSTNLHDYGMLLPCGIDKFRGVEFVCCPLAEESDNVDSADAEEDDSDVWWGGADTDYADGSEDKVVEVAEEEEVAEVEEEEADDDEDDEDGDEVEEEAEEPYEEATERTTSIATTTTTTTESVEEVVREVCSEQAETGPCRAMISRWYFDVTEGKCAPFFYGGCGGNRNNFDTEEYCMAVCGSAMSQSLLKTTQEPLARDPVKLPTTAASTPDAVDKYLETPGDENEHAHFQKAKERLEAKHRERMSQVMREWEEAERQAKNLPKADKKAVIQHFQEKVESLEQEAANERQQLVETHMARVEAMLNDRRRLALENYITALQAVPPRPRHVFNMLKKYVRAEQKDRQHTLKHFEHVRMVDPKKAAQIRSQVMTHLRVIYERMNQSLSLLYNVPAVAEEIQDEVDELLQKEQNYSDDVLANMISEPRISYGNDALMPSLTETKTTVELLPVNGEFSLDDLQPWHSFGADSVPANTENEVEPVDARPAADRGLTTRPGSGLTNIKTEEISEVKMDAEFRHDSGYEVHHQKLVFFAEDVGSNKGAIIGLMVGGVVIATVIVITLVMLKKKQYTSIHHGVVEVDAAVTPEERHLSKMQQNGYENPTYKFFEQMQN
SMILES,inhibition [1],inhibition [2],inhibition [3],TIME [4] [h],solubility [5],TIME [6] [h]
CC(=O)OC[C@@]12CC[C@@]3(C(=O)O)CC[C@@H](C)[C@H](C)[C@H]3C1=CC[C@@H]1[C@@]3(C)CC[C@H](O)C(C)(C)[C@@H]3CC[C@]12C,inactive,inactive,,,,
COc1cc(/C=C/C(=O)OC[C@@]23CC[C@@]4(C(=O)O)CC[C@@H](C)[C@H](C)[C@H]4C2=CC[C@@H]2[C@@]4(C)CC[C@H](O)C(C)(C)[C@@H]4CC[C@]23C)ccc1O,,,Active,12,Soluble,8
COC(=O)[C@]12CC[C@@H](C)[C@H](C)[C@H]1C1=CC[C@@H]3[C@@]4(C)CC[C@H](O)C(C)(C)[C@@H]4CC[C@@]3(C)[C@]1(COC(=O)/C=C/c1ccc(O)c(OC)c1)CC2,inactive,inactive,,,,
COc1cc(/C=C/C(=O)OC[C@@]23CC[C@@]4(CO)CC[C@@H](C)[C@H](C)[C@H]4C2=CC[C@@H]2[C@@]4(C)CC[C@H](O)C(C)(C)[C@@H]4CC[C@]23C)ccc1O,inactive,inactive,,,,
COc1cc(/C=C\C(=O)OC[C@@]23CC[C@@]4(C(=O)O)CC[C@@H](C)[C@H](C)[C@H]4C2=CC[C@@H]2[C@@]4(C)CC[C@H](O)C(C)(C)[C@@H]4CC[C@]23C)ccc1O,,,Active,10,Soluble,
C[C@H]1[C@H](C)CC[C@]2(C(=O)O)CC[C@]3(C)C(=CC[C@@H]4[C@@]5(C)CC[C@H](O)C(C)(C)[C@@H]5CC[C@]43C)[C@H]12,inactive,inactive,,,,
C[C@H]1[C@H](C)CC[C@]2(C(=O)O)CC[C@]3(CO)C(=CC[C@@H]4[C@@]5(C)CC[C@H](O)C(C)(C)[C@@H]5CC[C@]43C)[C@H]12,inactive,inactive,,,,
COc1cc(/C=C/C(=O)OC[C@@]23CC[C@@]4(C(=O)O)CCC(C)(C)C[C@H]4C2=CC[C@@H]2[C@@]4(C)CC[C@H](O)C(C)(C)[C@@H]4CC[C@]23C)ccc1O,,,Active,10,Soluble,
COc1cc(/C=C\C(=O)OC[C@@]23CC[C@@]4(C(=O)O)CCC(C)(C)C[C@H]4C2=CC[C@@H]2[C@@]4(C)CC[C@H](O)C(C)(C)[C@@H]4CC[C@]23C)ccc1O,,,Active,10,Soluble,
